Assay results from publication PMC4097887 (Journal of medicinal chemistry, 2008).
Marks after values point to notes of the source that are not given here.

Assays:
[1] = biological target: T1, recombinant human small heterodimer partner (SHP) (Homo sapiens, UniProt Q15466); conditions: cited from earlier work
T1 sequence (Q15466 1-257): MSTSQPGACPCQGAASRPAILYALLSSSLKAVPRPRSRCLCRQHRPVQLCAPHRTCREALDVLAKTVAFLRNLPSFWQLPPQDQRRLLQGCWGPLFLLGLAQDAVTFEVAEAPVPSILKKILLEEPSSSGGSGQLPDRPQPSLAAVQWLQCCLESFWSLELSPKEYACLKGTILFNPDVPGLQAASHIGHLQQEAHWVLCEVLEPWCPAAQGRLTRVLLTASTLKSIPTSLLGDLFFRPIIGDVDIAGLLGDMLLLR

KG-1 AML cells [2] = experiment: KG-1 proliferation inhibition; type: cell-based, human
Summary of the method: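 KG-1 cells in medium with 5% FBS attached overnight and were then exposed to test compound in Me2SO or to Me2SO alone (final 0.1%) for the indicated time. Cells were harvested and counted with a hemocytometer in triplicate wells. Proliferation inhibition is given as IC50 and as percent inhibition at the highest concentration tested.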

[3] = tested on: human microvascular endothelial (HMVE) cells; experiment: HMVE cell growth inhibition; type: cell-based; conditions: 0.5 μM
KG-1 AML cells [4] = experiment: KG-1 cell apoptosis; type: cell-based, human
Summary of the method: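 Cells in medium with 5% FBS attached overnight, then exposed to test compound in Me2SO or to Me2SO alone (final 0.1%). Exposure was 24 h for HL-60R and 48 h for KG-1. Apoptotic cells were scored by acridine orange staining on at least three replicates and expressed as percent apoptosis.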

[5] = tested on: DU-145, MDA-MB-231 and H292 cancer cell lines; experiment: Proliferation inhibition of the three solid tumor cell lines; type: cell-based, human
Summary of the method: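 DU-145, MDA-MB-231 and H292 cells attached for 24 h and were then treated for 72 h with test compound in Me2SO or with vehicle alone (final Me2SO 0.1%). Medium and compound were replaced at 48 h. Viable cells were measured by tetrazolium (MTS-type) reduction in triplicate per concentration, and IC50 values were calculated from these counts.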

[6] = tested on: IGROV ovarian cancer cells; conditions: at antiproliferative IC80 value, propidium iodide staining; cited from earlier work
[7] = doses found to induce cancer cell apoptosis in vitro; cited from earlier work
AML animal model = conditions: cited from earlier work

O=C(O)c1ccc2cc(-c3ccc(O)c(C45CC6CC(CC(C6)C4)C5)c3)ccc2c1 [compound 13, 6-[3′-(1-adamantyl)-4′-hydroxyphenyl]-2-naphthoic acid]
affinity of [5,5′-3H2]AHPN for recombinant human SHP [1]: low nanomolar affinity

O=C(O)/C=C/c1ccc(-c2ccc(F)cc2)c(Cl)c1 [compound 5]
% inhibition of KG-1 proliferation at highest concentration evaluated (KG-1 AML cells [2]; 5 μM, 48 h): 0%

CC(C)(C)c1cc(-c2ccc3cc(C(=O)O)ccc3c2)ccc1O [compound 21]
reduction of HMVE cell growth inhibition relative to 13 [3]: 7 fold

CC(C)(C)C#Cc1cc(-c2ccc(/C=C/C(=O)O)cc2Cl)ccc1O [compound 6]
KG-1 antiproliferative activity as fraction of that of 1 (KG-1 AML cells [2]; 5.0 μM): approximately one-third

CC(=O)Nc1ccc(-c2ccc(/C=C/C(=O)O)cc2Cl)cc1C12CC3CC(CC(C3)C1)C2 [compound 2]
further reduction of KG-1 antiproliferative activity relative to 3 (KG-1 AML cells [2]; 5.0 μM): 50%

Nc1ccc(-c2ccc(/C=C/C(=O)O)cc2Cl)cc1C12CC3CC(CC(C3)C1)C2 [compound 3]
weakening of KG-1 apoptosis induction relative to 1 (KG-1 AML cells [4]; 1.0 μM): 67%
weakening of KG-1 apoptosis induction relative to 1 (KG-1 AML cells [4]; 5.0 μM): 27%
KG-1 apoptosis at 48 h (%) (KG-1 AML cells [4]; 5.0 μM): 40 ^j %
increase of IC50 for KG-1 proliferation inhibition compared to 1 (KG-1 AML cells [2]): ~3.6 fold
calculated IC50 values higher than those of 1, three solid tumor cell lines [5]: 3–4 fold

O=C(O)/C=C/c1ccc(-c2ccc(O)c(C34CC5CC(CC(C5)C3)C4)c2)cc1 [compound 15, (E)-4-[3′-(1-adamantyl)-4′-hydroxyphenyl]cinnamic acid]
apoptosis induced in ovarian cancer cell line [6]: 50%
adverse systemic effects in mice [7]: produced adverse systemic effects

O=C(O)/C=C/c1ccc(-c2ccc(O)c(C34CC5CC(CC(C5)C3)C4)c2)c(Cl)c1 [compound 1, (E)-4-[3′-(1-adamantyl)-4′-hydroxyphenyl]-3-chlorocinnamic acid]
survival in an AML animal model (AML animal model): extension of survival

O=C(O)/C=C/c1ccc(-c2ccc(O)c(C34CC5CC(CC3C5)C4)c2)c(Cl)c1 [compound 8]
KG-1 apoptotic activity as % of that exhibited by 1 (KG-1 AML cells [4]; 5.0 μM): 31%
KG-1 apoptosis at 48 h (%) (KG-1 AML cells [4]; 5.0 μM): 16 ^j %
KG-1 proliferation inhibition relative to 1 (KG-1 AML cells [2]; 5.0 μM): 1.2 fold
calculated IC50 values higher than those of 1, three solid tumor cell lines [5]: 10–20 fold

O=C(O)c1ccc2cc(-c3cccc(C45CC6CC(CC(C6)C4)C5)c3)ccc2c1 [compound 18]
HMVE cell growth inhibition at 72 h (%) ([3]; 72 h (Table 1)): moderate
